According to ChEMBL document CHEMBL3227917, “Structure-activity relationships of dimeric Catharanthus alkaloids. 2. Experimental antitumor activities of N-substituted deacetylvinblastine amide (vindesine) sulfates” (J Med Chem, 1979):

Legend:
B16 [1] = assay: Antitumor activity against mouse B16 cells allografted in C57BL/6 mouse assessed as prolongation of host survival at 0.90 mg/kg, ip administered on days 1,5 and 9; assay type: functional; settings: route intraperitoneal
In short: (§1)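 B16 melanoma cells (10⁶ inoculum) implanted ip in C57BL/6 mice; groups of 10. Sulfate salts unless noted, given ip on days 1, 5 and 9. Single test. Survival prolongation is expressed as percent versus controls, with survivors counted on day 60. Toxic means deaths of ≥5 of 10 animals before the first control death.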

[2] = Antitumor activity against mouse P388/VCR/I/63 cells allografted in Dublin-CDF1 mouse assessed as increase in host lifespan at 0.7 mg/kg, ip administered on days 1, 5 and 9; assay type: functional; settings: route intraperitoneal
[3] = Antitumor activity against mouse P388/VCR/I/63 cells allografted in Dublin-CDF1 mouse assessed as day of host death at 1.6 mg/kg, ip administered on days 1, 5 and 9 (reference value: 10 days); assay type: functional; settings: route intraperitoneal
CHO [4] = assay: Mitotic arrest in CHO cells assessed as increase in cell accumulation at 0.2 ug/ml; assay type: functional, Cricetulus griseus
In short: (§2)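 Chinese hamster ovary cells in tissue culture, scored for mitotic arrest as increase in cells in mitotic arrest over control: +++, 40–50%; ++, 15–40%; +, 10–15%; ±, 7–10%; –, 3–7%. Cytotoxicity noted separately.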

P388/VCR [5] = assay: Antitumor activity against mouse P388/VCR cells allografted in CD2F1 mouse assessed as increase in host lifespan at 1.80 mg/kg, ip administered on days 1, 5 and 9; assay type: functional; settings: dose 1.8 mg/kg; route intraperitoneal
In short: (§3)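 Groups of eight male CD2F1 mice, tested at the NCI. Compounds were given as sulfate salts, dosed in mg/kg ip on days 1, 5 and 9. Activity was read as percent increase in lifespan against the leukemia line.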

P388/VCR [6] = assay: Antitumor activity against mouse P388/VCR cells allografted in B6D2F1 mouse assessed as increase in host lifespan at 1.20 mg/kg, ip administered on days 1, 5 and 9; assay type: functional; settings: dose 1.2 mg/kg; route intraperitoneal
In short: (§4)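 P388/VCR leukemia in groups of 10 B6D2F1 mice, run at Lilly using the cell strain received from NCI. Sulfate salts given ip on days 1, 5 and 9. Read-out is percent increase in lifespan.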

CHO [7] = assay: Mitotic arrest in CHO cells assessed as increase in cell accumulation at 0.002 ug/ml; assay type: functional, Cricetulus griseus; in short: as §2
[8] = Antitumor activity against mouse Gardner lymphosarcoma allografted in C3H mouse assessed as tumor growth inhibition at 0.10 mg/kg, ip administered daily for 8 to 10 days; assay type: functional; settings: route intraperitoneal, read-out: TGI
In short: (§5)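 Gardner lymphosarcoma in C3H mice; sulfate salts unless noted, given ip daily for 8–10 days, treatment starting 8 days after tumor implantation. Tumor growth inhibition scored as –, 0–25%; +, 26–50%; ++, 51–75%; +++, 76–100%; T, lethal to ≥5 of 10 animals per group. Average of one or more tests.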

P388/VCR [9] = assay: Antitumor activity against mouse P388/VCR cells allografted in B6D2F1 mouse assessed as increase in host lifespan at 0.90 mg/kg, ip administered on days 1, 5 and 9; assay type: functional; settings: dose 0.9 mg/kg; route intraperitoneal; in short: as §4
B16 [10] = assay: Antitumor activity against mouse B16 cells allografted in C57BL/6 mouse assessed as prolongation of host survival at 1.20 mg/kg, ip administered on days 1,5 and 9; assay type: functional; settings: route intraperitoneal; in short: as §1
P388/S [11] = assay: Antitumor activity against mouse P388/S cells allografted in CD2F1 mouse assessed as increase in host lifespan at 1.08 mg/kg, ip administered on days 1, 5 and 9; assay type: functional; settings: route intraperitoneal
In short: (§6)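 Groups of eight male CD2F1 mice bearing P388 leukemia, run at NCI. Sulfate salts given ip on days 1, 5 and 9. Read-out is percent increase in lifespan.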

[12] = Antitumor activity against mouse Gardner lymphosarcoma allografted in C3H mouse assessed as tumor growth inhibition at 0.30 mg/kg, ip administered daily for 8 to 10 days; assay type: functional; settings: route intraperitoneal, read-out: TGI; in short: as §5
Mus musculus [13] = assay: Toxicity in CD2F1 mouse allografted with mouse P388/VCR cells at 3.00 mg/kg, ip administered on days 1, 5 and 9; assay type: organism-based; set-up: dose 3 mg/kg, route intraperitoneal; settings: in vivo
P388/VCR [14] = assay: Antitumor activity against mouse P388/VCR cells allografted in CD2F1 mouse assessed as increase in host lifespan at 1.08 mg/kg, ip administered on days 1, 5 and 9; assay type: functional; settings: route intraperitoneal; in short: as §6
P388/S [15] = assay: Antitumor activity against mouse P388/S cells allografted in CD2F1 mouse assessed as increase in host lifespan at 1.80 mg/kg, ip administered on days 1, 5 and 9; assay type: functional; settings: dose 1.8 mg/kg; route intraperitoneal; in short: as §3
[16] = Toxicity in iv dosed mouse assessed as lethality; assay type: organism-based; settings: in vivo
Mus musculus [17] = assay: Toxicity in CD2F1 mouse allografted with mouse P388/S cells at 3.00 mg/kg, ip administered on days 1, 5 and 9; assay type: organism-based; set-up: dose 3 mg/kg, route intraperitoneal; settings: in vivo
[18] = Antitumor activity against mouse P388/VCR/I/63 cells allografted in Dublin-CDF1 mouse assessed as day of host death at 0.7 mg/kg, ip administered on days 1, 5 and 9 (reference value: 10 days); assay type: functional; settings: route intraperitoneal
P388/S [19] = assay: Antitumor activity against mouse P388/S cells allografted in CD2F1 mouse assessed as increase in host lifespan at 0.648 mg/kg, ip administered on days 1, 5 and 9; assay type: functional; settings: route intraperitoneal; in short: as §6
[20] = Antitumor activity against mouse P1534 cells allografted in DBA2 mouse assessed as tumor growth inhibition at 1.2 mg/kg, ip administered on days 1,5 and 9; assay type: functional; settings: route intraperitoneal, read-out: TGI
In short: (§7)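 P1534(J) leukemia implanted sc in DBA2 mice; agent given ip on days 1, 5 and 9 at 1.6, 1.2, 0.9 and 0.6 mg/kg in a single experiment. Activity scored as growth inhibition, –, 0–25%; +, 26–50%; ++, 51–75%; +++, 76–100%.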

[21] = Antitumor activity against mouse P1534 cells allografted in DBA2 mouse assessed as tumor growth inhibition at 0.9 mg/kg, ip administered on days 1,5 and 9; assay type: functional; settings: route intraperitoneal, read-out: TGI; in short: as §7
P388/VCR [22] = assay: Antitumor activity against mouse P388/VCR cells allografted in B6D2F1 mouse assessed as increase in host lifespan at 0.60 mg/kg, ip administered on days 1, 5 and 9; assay type: functional; settings: dose 0.6 mg/kg; route intraperitoneal; in short: as §4
[23] = Antitumor activity against mouse P1534 cells allografted in DBA2 mouse assessed as tumor growth inhibition at 1.6 mg/kg, ip administered on days 1,5 and 9; assay type: functional; settings: route intraperitoneal, read-out: TGI; in short: as §7
P388/VCR [24] = assay: Antitumor activity against mouse P388/VCR cells allografted in CD2F1 mouse assessed as increase in host lifespan at 0.648 mg/kg, ip administered on days 1, 5 and 9; assay type: functional; settings: route intraperitoneal; in short: as §6
B16 [25] = assay: Antitumor activity against mouse B16 cells allografted in C57BL/6 mouse assessed as prolongation of host survival at 0.60 mg/kg, ip administered on days 1,5 and 9; assay type: functional; settings: route intraperitoneal; in short: as §1
[26] = Antitumor activity against mouse Gardner lymphosarcoma allografted in C3H mouse assessed as tumor growth inhibition at 0.20 mg/kg, ip administered daily for 8 to 10 days; assay type: functional; settings: route intraperitoneal, read-out: TGI; in short: as §5
[27] = Antitumor activity against mouse P388/VCR/I/63 cells allografted in Dublin-CDF1 mouse assessed as increase in host lifespan at 1.0 mg/kg, ip administered on days 1, 5 and 9; assay type: functional; settings: route intraperitoneal
[28] = Antitumor activity against mouse P1534 cells allografted in DBA2 mouse assessed as tumor growth inhibition at 0.6 mg/kg, ip administered on days 1,5 and 9; assay type: functional; settings: route intraperitoneal, read-out: TGI; in short: as §7
[29] = Antitumor activity against mouse Gardner lymphosarcoma allografted in C3H mouse assessed as tumor growth inhibition at 0.05 mg/kg, ip administered daily for 8 to 10 days; assay type: functional; settings: route intraperitoneal, read-out: TGI; in short: as §5
[30] = Antitumor activity against mouse Gardner lymphosarcoma allografted in C3H mouse assessed as tumor growth inhibition at 0.40 mg/kg, ip administered daily for 8 to 10 days; assay type: functional; settings: route intraperitoneal, read-out: TGI; in short: as §5
[31] = Antitumor activity against mouse P388/VCR/I/63 cells allografted in Dublin-CDF1 mouse assessed as day of host death at 1.0 mg/kg, ip administered on days 1, 5 and 9 (reference value: 10 days); assay type: functional; settings: route intraperitoneal
[32] = Antitumor activity against mouse P388/VCR/I/63 cells allografted in Dublin-CDF1 mouse assessed as increase in host lifespan at 1.6 mg/kg, ip administered on days 1, 5 and 9; assay type: functional; settings: route intraperitoneal
CHO [33] = assay: Mitotic arrest in CHO cells assessed as increase in cell accumulation at 0.02 ug/ml; assay type: functional, Cricetulus griseus; in short: as §2
[34] = Antitumor activity against mouse P1534 cells allografted in DBA2 mouse assessed as tumor growth inhibition at 0.20 mg/kg, ip administered daily for 8 to 10 days; assay type: functional; settings: route intraperitoneal, read-out: TGI
In short: (§8)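 P1534(J) leukemia implanted sc in DBA2 mice; sulfate salts dosed ip daily for 8–10 days. Growth inhibition scored –, 0–25%; +, 26–50%; ++, 51–75%; +++, 76–100%; T, lethal to ≥5 of 10 animals per group. Average of one or more tests.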

[35] = Antitumor activity against mouse P1534 cells allografted in DBA2 mouse assessed as tumor growth inhibition at 0.40 mg/kg, ip administered daily for 8 to 10 days; assay type: functional; settings: route intraperitoneal, read-out: TGI; in short: as §8
[36] = Antitumor activity against mouse P1534 cells allografted in DBA2 mouse assessed as tumor growth inhibition at 0.30 mg/kg, ip administered daily for 8 to 10 days; assay type: functional; settings: route intraperitoneal, read-out: TGI; in short: as §8
[37] = Antitumor activity against mouse P1534 cells allografted in DBA2 mouse assessed as tumor growth inhibition at 0.25 mg/kg, ip administered daily for 8 to 10 days; assay type: functional; settings: route intraperitoneal, read-out: TGI; in short: as §8

Structure (SMILES)	Activity (CHO [4]) [%]	Activity (P388/VCR [5]) [%]	Activity (P388/VCR [6]) [%]	Activity (CHO [7]) [%]	Activity (P388/VCR [9]) [%]	Activity (P388/S [11]) [%]	Activity (Mus musculus [13])	Activity (P388/VCR [14]) [%]	Activity (P388/S [15]) [%]	LD50 [16] [mg/kg]	Activity (Mus musculus [17])	Activity (P388/S [19]) [%]	Activity (P388/VCR [22]) [%]	Activity (P388/VCR [24]) [%]	Activity (CHO [33]) [%]	other results
CC[C@]1(O)C[C@H]2CN(CCc3c([nH]c4ccccc34)[C@@](C(=O)OC)(c3cc4c(cc3OC)N(C)[C@H]3[C@@](O)(C(=O)NCCSSCCNC(=O)[C@@]5(O)[C@H](O)[C@]6(CC)C=CCN7CC[C@@]8(c9cc([C@@]%10(C(=O)OC)C[C@@H]%11CN(CCc%12c%10[nH]c%10ccccc%12%10)C[C@](O)(CC)C%11)c(OC)cc9N(C)[C@@H]58)[C@@H]76)[C@H](O)[C@]5(CC)C=CCN6CC[C@]43[C@@H]65)C2)C1.O=S(=O)(O)O	15	33	22	3	54	96	Toxic	46	50	6.9	Toxic	129	35	50	10	survival at 0.9 mg/kg (B16 [1]): 170%; Activity [2]: 85%; Activity [3]: 24.5 days; inhibition in vivo at 0.1 mg/kg [8]: 0%; survival at 1.2 mg/kg (B16 [10]): 170%; inhibition in vivo at 0.3 mg/kg [12]: 76%; Activity [18]: 18.5 days; inhibition in vivo at 1.2 mg/kg [20]: 76%; inhibition in vivo at 0.9 mg/kg [21]: 51%; inhibition in vivo at 1.6 mg/kg [23]: 76%; survival at 0.6 mg/kg (B16 [25]): 115%; inhibition in vivo at 0.2 mg/kg [26]: 51%; Activity [27]: 115%; inhibition in vivo at 0.6 mg/kg [28]: 26%; inhibition in vivo at 0.05 mg/kg [29]: 0%; inhibition in vivo at 0.4 mg/kg [30]: 76%; Activity [31]: 21.5 days; Activity [32]: 145%
CC[C@]1(O)C[C@@H]2CN(CCc3c([nH]c4ccccc34)[C@@](C(=O)OC)(c3cc4c(cc3OC)N(C)[C@H]3[C@@](O)(C(=O)OC)[C@H](OC(C)=O)[C@]5(CC)C=CCN6CC[C@]43[C@@H]65)C2)C1.O=S(=O)(O)O [VINBLASTINE SULFATE]	40	17	10	3	9	96	Toxic	12	92	10	Toxic	75	9	17	15	inhibition in vivo at 0.2 mg/kg [34]: 0%; inhibition in vivo at 0.4 mg/kg [35]: 51%; inhibition in vivo at 0.3 mg/kg [36]: 0%; inhibition in vivo at 0.25 mg/kg [37]: 0%
